According to ChEMBL document CHEMBL4699593, “Identification of 2,4-Disubstituted Imidazopyridines as Hemozoin Formation Inhibitors with Fast-Killing Kinetics and In Vivo Efficacy in the Plasmodium falciparum NSG Mouse Model” (J Med Chem, 2020):
In brackets after ≈: the same amount, converted by molar mass.

Tests used:
[1] = system: CHO; experiment: Cytotoxicity against CHO cells assessed as reduction in cell viability by MTT assay; assay type: cell-based, Cricetulus griseus; conditions: chinese hamster
Outline: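 Cytotoxicity was measured in Chinese hamster ovary (CHO) cells and reported as CC50. The selectivity index is CC50 divided by NF54 IC50.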

[2] = system: Plasmodium falciparum; experiment: Antiplasmodial activity against multidrug-sensitive asexual blood stage Plasmodium falciparum NF54 strain assessed as reduction in parasite growth after 72 hrs by NBT reagent based LDH assay; assay type: functional, organism-based; conditions: NF54, 72 h
[3] = system: Plasmodium falciparum; experiment: Antiplasmodial activity against multidrug-resistant asexual blood stage Plasmodium falciparum K1 strain assessed as reduction in parasite growth after 72 hrs by NBT reagent based LDH assay; assay type: functional, organism-based; conditions: K1, 72 h
Outline: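 Asexual blood-stage K1 (multidrug-resistant) parasites were read out by the parasite lactate dehydrogenase (pLDH) assay. […] Most individual values varied less than 2× (maximum 3×).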

[4] = target: Voltage-gated inwardly rectifying potassium channel KCNH2 (Homo sapiens, UniProt Q12809); experiment: Inhibition of human ERG by patch clamp method
[5] = Aqueous solubility of compound in phosphate buffer saline at pH 6.5 incubated for 20 hrs under shaking condition by shake-flask method based HPLC-DAD analysis; assay type: physicochemical; conditions: phosphate buffered saline
Outline: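 Equilibrium aqueous solubility was measured at pH 6.5 using a miniaturized shake-flask method.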

[6] = Selectivity index, ratio of CC50 for cytotoxicity against CHO cells assessed as reduction in cell viability to IC50 for antiplasmodial activity against multidrug-sensitive Plasmodium falciparum NF54 assessed as reduction in parasite growth; assay type: toxicity, cell-based; conditions: hamster, read-out: Ratio CC50/IC50

Voltage-gated inwardly rectifying potassium channel KCNH2, sequence (Q12809 whole entry): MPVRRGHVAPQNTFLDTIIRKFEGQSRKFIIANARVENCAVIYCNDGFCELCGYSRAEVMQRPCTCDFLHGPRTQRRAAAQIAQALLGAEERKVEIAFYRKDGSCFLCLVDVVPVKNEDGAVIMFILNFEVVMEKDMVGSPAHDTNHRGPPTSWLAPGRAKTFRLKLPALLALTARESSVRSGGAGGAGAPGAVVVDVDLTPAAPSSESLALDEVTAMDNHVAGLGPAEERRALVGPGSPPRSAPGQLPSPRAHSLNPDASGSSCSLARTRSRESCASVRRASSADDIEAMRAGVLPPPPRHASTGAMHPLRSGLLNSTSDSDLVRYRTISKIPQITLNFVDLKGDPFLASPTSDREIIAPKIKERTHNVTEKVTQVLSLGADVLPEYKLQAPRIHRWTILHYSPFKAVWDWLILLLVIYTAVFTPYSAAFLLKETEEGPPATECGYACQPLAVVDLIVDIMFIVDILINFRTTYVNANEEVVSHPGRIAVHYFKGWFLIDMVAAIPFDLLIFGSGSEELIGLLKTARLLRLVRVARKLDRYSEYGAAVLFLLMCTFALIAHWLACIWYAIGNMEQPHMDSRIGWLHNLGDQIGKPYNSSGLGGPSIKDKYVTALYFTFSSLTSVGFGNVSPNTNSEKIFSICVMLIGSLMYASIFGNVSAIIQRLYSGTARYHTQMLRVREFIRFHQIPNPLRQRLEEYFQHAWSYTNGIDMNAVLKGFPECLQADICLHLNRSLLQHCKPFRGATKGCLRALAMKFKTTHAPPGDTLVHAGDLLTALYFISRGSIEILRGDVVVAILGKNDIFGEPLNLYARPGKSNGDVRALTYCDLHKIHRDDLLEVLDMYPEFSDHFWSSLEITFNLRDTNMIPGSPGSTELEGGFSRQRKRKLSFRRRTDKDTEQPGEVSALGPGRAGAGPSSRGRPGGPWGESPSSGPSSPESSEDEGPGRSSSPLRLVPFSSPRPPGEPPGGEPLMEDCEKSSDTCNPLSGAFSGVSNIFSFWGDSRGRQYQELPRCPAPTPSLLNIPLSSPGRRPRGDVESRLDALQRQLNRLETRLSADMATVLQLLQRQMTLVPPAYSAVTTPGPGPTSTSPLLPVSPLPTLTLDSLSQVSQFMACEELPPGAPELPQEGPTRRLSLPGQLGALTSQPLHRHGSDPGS

Row | SMILES | CC50 [1] [µM] | IC50 [2] [nM] | IC50 [3] [nM] | IC50 [4] [µM] | solubility thermodynamic at 20 h [5] [µM] | selectivity ratio [6]
1 | Fc1cc(F)cc(-c2nc3c(N4CCC(CN5CCN(CC(F)(F)F)CC5)CC4)nccc3[nH]2)c1 | 40 | 75 | 160 | ≤ 3 | 180 (≈ 89 µg/mL) | –
2 | CN1CCN(CC2CCN(c3nccc4[nH]c(-c5cc(F)cc(F)c5)cc34)CC2)CC1 | 2.6 | 14 | 92 | 5 | 140 (≈ 59.6 µg/mL) | –
3 | CN1CCN(CC2CCN(c3ncnc4[nH]c(-c5cc(F)cc(F)c5)nc34)CC2)CC1 | – | 1800 | – | – | 55 (≈ 23.5 µg/mL) | –
4 | Fc1cc(F)cc(-c2nc3c(N4CCC(CN5CCNCC5)CC4)nccc3[nH]2)c1 | 20 | 38 | 240 | – | 190 (≈ 78.4 µg/mL) | –
5 | CN1CCCN(c2nccc3[nH]c(-c4cc(F)cc(F)c4)nc23)CC1 | – | – | – | 0.4 | – | –
6 | COC(=O)c1cccc(-c2nc3c(N4CCC(N5CCN(C)CC5)CC4)nccc3[nH]2)c1 | 34 | 79 | 280 | – | – | –
7 | CN1CCOC2(CCN(c3nccc4[nH]c(-c5cc(F)cc(F)c5)cc34)CC2)C1 | – | – | – | ≤ 3 | – | –
8 | OCCN1CCN(c2nccc3[nH]c(-c4ccc(F)c(F)c4)nc23)CC1 | – | 570 | 1400 | – | 95 (≈ 34.1 µg/mL) | –
9 | CN1CCN([C@H]2CC[C@@H](Nc3nccc4[nH]c(-c5cc(F)cc(F)c5)nc34)CC2)CC1 | 14 | 160 | 310 | – | 200 (≈ 85.3 µg/mL) | –
10 | CN1CCN(CC2CCN(c3ccnc4[nH]c(-c5cc(F)cc(F)c5)nc34)CC2)CC1 | – | 530 | – | – | < 5 | –
11 | C[C@@H]1CN(c2nccc3[nH]c(-c4ccc(F)c(F)c4)nc23)C[C@H](C)N1C | > 50 | 260 | 720 | – | 50 (≈ 17.9 µg/mL) | –
12 | CN1CCN(c2nccc3[nH]c(-c4cccc(OC(F)(F)F)c4)nc23)CC1 | – | 490 | – | – | – | –
13 | CN1CCN(CC2CCN(c3nccc4[nH]c(-c5cccc(OC(F)(F)F)c5)nc34)CC2)CC1 | 0.95 | < 20 | 12 | – | 200 (≈ 94.9 µg/mL) | 47
14 | Fc1cc(F)cc(-c2nc3c(N4CCC(CN5CCOCC5)CC4)nccc3[nH]2)c1 | > 50 | 290 | 390 | – | 25 (≈ 10.3 µg/mL) | –
15 | CN1CCN(CC2CCN(c3cccc4[nH]c(-c5cc(F)cc(F)c5)nc34)CC2)CC1 | 22 | 830 | 1500 | > 30 | 200 (≈ 85.1 µg/mL) | –
16 | CC(C)(C)N1CCN(CC2CCN(c3nccc4[nH]c(-c5cc(F)cc(F)c5)nc34)CC2)CC1 | 8.6 | 19 | 47 | – | 185 (≈ 86.7 µg/mL) | –
17 | CN1CCN(C2CCN(c3nccc4[nH]c(-c5cc(F)cc(F)c5)cc34)CC2)CC1 | – | – | – | 4 | – | –
18 | CN1CCN(CC2CCN(c3nccc4[nH]c(-c5ccc(F)c(F)c5)nc34)CC2)CC1 | 7.4 | < 20 | 27 | – | 195 (≈ 83.2 µg/mL) | 370
19 | Fc1ccc(-c2nc3c(N4CCCNCC4)nccc3[nH]2)cc1F | 7.2 | 210 | 1000 | – | 165 (≈ 54.3 µg/mL) | –
20 | O=C1CN(c2nccc3[nH]c(-c4ccc(F)c(F)c4)nc23)CCN1 | – | > 10000 | – | – | < 5 | –
21 | CN1CCN(C2CCN(c3nccc4[nH]c(-c5cccc(S(C)(=O)=O)c5)nc34)CC2)CC1 | > 50 | 450 | 1500 | – | 190 (≈ 86.4 µg/mL) | –
22 | CN1CCN(C[C@H]2CCCN(c3nccc4[nH]c(-c5cc(F)cc(F)c5)nc34)C2)CC1 | 7.9 | 73 | 170 | – | 200 (≈ 85.3 µg/mL) | –
23 | CN1CCN(CC2CCN(c3nccc4[nH]c(-c5cccc(OCCN)c5)nc34)CC2)CC1 | – | 2200 | – | – | 200 (≈ 89.9 µg/mL) | –
24 | Fc1ccc(-c2nc3c(N4CCN(CC(F)(F)F)CC4)nccc3[nH]2)cc1F | 39 | 2300 | – | – | 10 (≈ 3.97 µg/mL) | –
25 | CN1CCN(CC2CCN(c3nccc4[nH]c(-c5cc(F)cc(C(F)(F)F)c5)nc34)CC2)CC1 | 3.1 | 54 | 89 | – | 165 (≈ 78.6 µg/mL) | –
26 | O=S1(=O)CCN(CC2CCN(c3nccc4[nH]c(-c5cc(F)cc(F)c5)nc34)CC2)CC1 | > 50 | 1400 | – | – | < 5 | –
27 | CN1CCN(C2CCN(c3nccc4[nH]c(C5CCCC5)nc34)CC2)CC1 | – | > 10000 | – | – | 170 (≈ 62.6 µg/mL) | –

Row | SMILES | CC50 [1] [µM] | IC50 [2] [nM] | IC50 [3] [nM] | IC50 [4] [µM] | solubility thermodynamic at 20 h [5] [µM] | selectivity ratio [6]
28 | CN1CCN(CC2CCN(c3nccc4[nH]c(-c5cccc(C(=O)O)c5)nc34)CC2)CC1 | > 50 | > 10000 | – | – | 195 (≈ 84.7 µg/mL) | –
29 | CN1CCN(C2CCN(c3nccc4[nH]c(-c5ccc(F)c(F)c5)nc34)CC2)CC1 | 5 | 46 | 220 | – | 130 (≈ 53.6 µg/mL) | 110
30 | CN1CCN(CC2CCN(c3nccc4[nH]c(C5CCCC5)nc34)CC2)CC1 | – | 9300 | – | – | < 5 | –
31 | Fc1ccc(-c2nc3c(N4CCOCC4)nccc3[nH]2)cc1F | – | 3100 | – | – | – | –
32 | Fc1ccc(-c2nc3c(C4CCNCC4)nccc3[nH]2)cc1F | – | > 10000 | – | – | 200 (≈ 62.9 µg/mL) | –
33 | CN1CCN(C2CCN(c3nccc4[nH]c(-c5cccc(OC(F)(F)F)c5)nc34)CC2)CC1 | 3 | 64 | 91 | – | 190 (≈ 87.5 µg/mL) | 47
34 | Fc1ccc(-c2nc3c(N4CCN5CCCC5C4)nccc3[nH]2)cc1F (centres undefined) | 32 | 220 | 480 | – | 120 (≈ 42.6 µg/mL) | –
35 | CN1CCN(C2CCN(c3nccc4[nH]c(-c5cccc(C#N)c5)nc34)CC2)CC1 | 16 | 110 | 580 | – | – | –
36 | Fc1ccc(-c2nc3c(N4CCN5CCC4CC5)nccc3[nH]2)cc1F | 28 | 79 | 430 | – | 200 (≈ 71.1 µg/mL) | –
37 | NCC1CCN(c2nccc3[nH]c(-c4cccc(OC(F)(F)F)c4)nc23)CC1 | 2.9 | 68 | 190 | – | 200 (≈ 78.3 µg/mL) | –
38 | CN1CCN(C2CCN(c3nccc4[nH]c(-c5ccc(F)c(C(F)(F)F)c5)nc34)CC2)CC1 | 4.8 | 58 | 80 | – | 195 (≈ 90.2 µg/mL) | –
39 | CN1CCN(CC2CCN(c3nccc4[nH]c(-c5ccc(F)c(C(F)(F)F)c5)nc34)CC2)CC1 | 3.1 | 50 | 17 | – | 165 (≈ 78.6 µg/mL) | –
40 | CN1CCN(CC2CCN(c3nccc4[nH]c(-c5cccc(C(=O)N(C)C)c5)nc34)CC2)CC1 | > 50 | 1000 | – | – | 180 (≈ 83.1 µg/mL) | –
41 | CN(C)C1CCN(c2nccc3[nH]c(-c4cccc(OC(F)(F)F)c4)nc23)CC1 | – | 140 | 190 | – | 180 (≈ 73 µg/mL) | –
42 | CN1CCN(CC2CCN(c3nccc4c3nc(-c3cc(F)cc(F)c3)n4C)CC2)CC1 | – | > 3000 | – | – | 150 (≈ 66.1 µg/mL) | –
43 | Fc1ccc(-c2nc3c(N4CCN(c5ccccc5)CC4)nccc3[nH]2)cc1F | – | > 1000 | – | – | – | –
44 | Fc1cc(F)cc(-c2nc3c(N4CCC(CN5CCC(F)(F)CC5)CC4)nccc3[nH]2)c1 | 26 | 200 | 310 | – | < 5 | –
45 | Fc1ccc(-c2nc3c(N4CCC(N5CCNCC5)CC4)nccc3[nH]2)cc1C(F)(F)F | 34 | 36 | 460 | – | 200 (≈ 89.7 µg/mL) | –
46 | CN1CCN(C[C@@H]2CCCN(c3nccc4[nH]c(-c5cc(F)cc(F)c5)nc34)C2)CC1 | 3.2 | 28 | 130 | – | 145 (≈ 61.8 µg/mL) | –
47 | CN1CCOC2(CCN(c3nccc4[nH]c(-c5cc(F)cc(F)c5)nc34)CC2)C1 | 32 | 180 | 320 | – | 175 (≈ 69.9 µg/mL) | –
48 | CN1CCN([C@H]2CC[C@H](Nc3nccc4[nH]c(-c5cc(F)cc(F)c5)nc34)CC2)CC1 | 11 | 130 | 240 | – | 200 (≈ 85.3 µg/mL) | –
49 | CN1CCN(CC2CCN(c3nccc4[nH]c(-c5ccc(F)c(Cl)c5)nc34)CC2)CC1 | 0.85 | < 12 | 25 | – | 155 (≈ 68.7 µg/mL) | –
50 | NC1CCN(c2nccc3[nH]c(-c4ccc(F)c(F)c4)nc23)CC1 | 8.2 | 110 | 910 | – | 200 (≈ 65.9 µg/mL) | –
51 | Fc1ccc(-c2nc3c(N4CCNCC4)nccc3[nH]2)cc1F | 8.1 | 170 | 970 | 3.4 | 150 (≈ 47.3 µg/mL) | –
52 | CN1CCN(C(=O)C2CCN(c3nccc4[nH]c(-c5ccc(F)c(F)c5)nc34)CC2)CC1 | > 50 | 100 | 380 | 12 | 200 (≈ 88.1 µg/mL) | –
53 | C[C@@H]1CN(c2nccc3[nH]c(-c4ccc(F)c(F)c4)nc23)C[C@H](C)N1 | 6.5 | 76 | 450 | – | 190 (≈ 65.2 µg/mL) | –
